Drawing on ChEMBL document CHEMBL1799953, “Backbone cyclic peptide inhibitors of protein kinase B (PKB/Akt)” (J Med Chem, 2011), this text covers inhibition for 31 compounds.

Broadly, the inhibition is how much of the control response was suppressed.

Molecules are shown by their SMILES. Calls of active or inactive are those of the source. The calls are words filed in the database; no cut-off is given here. *1 amine or outer side, *2 acyl side, *3 side chain or, on linkers, in order; H or OH if unused. Where a SMILES comes first, the peptide text is derived from it. Bridges are numbered along the chain shown (N, C = ends). [ ]: non-standard residue; d: D form. N(6-aminohexyl)Gly = O=C(CN(CCCCCCN[*:3])[*:1])[*:2]; NGly(3-aminopropyl) = O=C(CN(CCCN[*:3])[*:1])[*:2]; N(2-Aminoethyl)Gly = O=C(CN(CCN[*:3])[*:1])[*:2]; Gly(N-(CH2)6NH2) = NCCCCCCNCC(=O)O; Gly(N-2-aminoethyl) = NCCNCC(=O)O; Cha = N[C@@H](CC1CCCCC1)C(=O)O; Gly(N(CH2)3NH2) = NCCCNCC(=O)O; hLeu = CC(C)CC[C@H](N)C(=O)O; Nle = CCCC[C@H](N)C(=O)O; Nva = CCC[C@H](N)C(=O)O; Dap = NC[C@H](N)C(=O)O; CO = O=C([*:1])[*:2]; Nlys = NCCCCNCC(=O)O

RAC-alpha serine/threonine-protein kinase, sequence (P31749 whole entry): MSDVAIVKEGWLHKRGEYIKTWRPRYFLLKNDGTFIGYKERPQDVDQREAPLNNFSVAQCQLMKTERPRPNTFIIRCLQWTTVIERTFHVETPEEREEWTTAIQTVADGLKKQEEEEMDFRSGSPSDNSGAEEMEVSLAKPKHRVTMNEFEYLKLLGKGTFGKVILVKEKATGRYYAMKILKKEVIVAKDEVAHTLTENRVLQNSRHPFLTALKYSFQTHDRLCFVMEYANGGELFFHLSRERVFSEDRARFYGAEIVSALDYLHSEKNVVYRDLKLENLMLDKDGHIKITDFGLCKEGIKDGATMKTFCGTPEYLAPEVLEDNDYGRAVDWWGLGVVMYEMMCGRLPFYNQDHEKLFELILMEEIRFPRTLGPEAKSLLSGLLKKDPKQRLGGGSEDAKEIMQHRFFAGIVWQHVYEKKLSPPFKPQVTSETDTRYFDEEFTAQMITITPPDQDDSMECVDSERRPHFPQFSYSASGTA

This assay addresses RAC-alpha serine/threonine-protein kinase (Homo sapiens, UniProt P31749). In words: Inhibition of Akt using RPRTSSF peptide and [gamma32]ATP at 5 uM by cell-free radioactive assay relative to control. The method in brief:
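Cell-free 32P kinase assay: HisΔPHPKBEEEFlag (0.005 units, one-step Ni-NTA partial purification), 50 mM Hepes pH 7.4, 0.1 mM EGTA, 0.1% 2-mercaptoethanol, 10 mM magnesium acetate, 3 μM RPRTSSF substrate, 10 μM [γ32P]ATP (1 μCi/well). Inhibitor at 5 μM. Activity loss expressed as percent of uninhibited reaction.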
On to `CCC[C@H](NC(=O)[C@H](CCCNC(=N)N)NC(=O)[C@@H](C)NC(=O)[C@@H](N)CCCNC(=N)N)C(=O)N[C@@H](Cc1ccc(O)cc1)C(=O)N[C@@H](CN)C(=O)N[C@@H](CCC(C)C)C(N)=O`, for which the inhibition result was “inactive”.

`CCC[C@H](NC(=O)[C@H](CCCNC(=N)N)NC(=O)[C@@H](CC(=O)O)NC(=O)[C@@H](N)CCCNC(=N)N)C(=O)N[C@@H](Cc1ccc(O)cc1)C(=O)N[C@@H](CN)C(=O)N[C@@H](CCC(C)C)C(N)=O`: the inhibition entry is “inactive”.

On to `CCC[C@H](NC(=O)[C@H](CCCNC(=N)N)NC(=O)[C@@H](CCCCN)NC(=O)[C@@H](N)CCCNC(=N)N)C(=O)N[C@@H](Cc1ccc(O)cc1)C(=O)N[C@@H](CN)C(=O)N[C@@H](CCC(C)C)C(N)=O`, for which the inhibition amounted to 27%.

Turning to `CCC[C@H](NC(=O)[C@H](CCCNC(=N)N)NC(=O)[C@@H](CN)NC(=O)[C@@H](N)CCCNC(=N)N)C(=O)N[C@@H](Cc1ccc(O)cc1)C(=O)N[C@@H](CN)C(=O)N[C@@H](CCC(C)C)C(N)=O`, the inhibition turned out to be 32%.

For `CCC[C@H](NC(=O)[C@H](CCCNC(=N)N)NC(=O)[C@@H](Cc1ccc(O)cc1)NC(=O)[C@@H](N)CCCNC(=N)N)C(=O)N[C@@H](Cc1ccc(O)cc1)C(=O)N[C@@H](CN)C(=O)N[C@@H](CCC(C)C)C(N)=O`, the inhibition entry is “inactive”.

Turning to `CCC[C@H](NC(=O)[C@H](CCCNC(=N)N)NC(=O)[C@@H](Cc1ccccc1)NC(=O)[C@@H](N)CCCNC(=N)N)C(=O)N[C@@H](Cc1ccc(O)cc1)C(=O)N[C@@H](CN)C(=O)N[C@@H](CCC(C)C)C(N)=O`, the inhibition result was “inactive”.

On to `CCC[C@H](NC(=O)[C@H](CCCNC(=N)N)NC(=O)[C@H](C)NC(=O)[C@@H](N)CCCNC(=N)N)C(=O)N[C@@H](Cc1ccc(O)cc1)C(=O)N[C@@H](CN)C(=O)N[C@@H](CCC(C)C)C(N)=O`, for which the inhibition was 81%.

`CCC[C@H](NC(=O)[C@H](CCCNC(=N)N)NC(=O)[C@H](CC(=O)O)NC(=O)[C@@H](N)CCCNC(=N)N)C(=O)N[C@@H](Cc1ccc(O)cc1)C(=O)N[C@@H](CN)C(=O)N[C@@H](CCC(C)C)C(N)=O`: the inhibition was found to be 68%.

With `CCC[C@H](NC(=O)[C@H](CCCNC(=N)N)NC(=O)[C@H](CCCCN)NC(=O)[C@@H](N)CCCNC(=N)N)C(=O)N[C@@H](Cc1ccc(O)cc1)C(=O)N[C@@H](CN)C(=O)N[C@@H](CCC(C)C)C(N)=O`, the inhibition came out at 92%.

On to `CCC[C@H](NC(=O)[C@H](CCCNC(=N)N)NC(=O)[C@H](CN)NC(=O)[C@@H](N)CCCNC(=N)N)C(=O)N[C@@H](Cc1ccc(O)cc1)C(=O)N[C@@H](CN)C(=O)N[C@@H](CCC(C)C)C(N)=O`, for which the inhibition came out at 94%.

As to `CCC[C@H](NC(=O)[C@H](CCCNC(=N)N)NC(=O)[C@H](Cc1ccc(O)cc1)NC(=O)[C@@H](N)CCCNC(=N)N)C(=O)N[C@@H](Cc1ccc(O)cc1)C(=O)N[C@@H](CN)C(=O)N[C@@H](CCC(C)C)C(N)=O`, the inhibition worked out at 74%.

Turning to `CCC[C@H](NC(=O)[C@H](CCCNC(=N)N)NC(=O)[C@H](Cc1ccccc1)NC(=O)[C@@H](N)CCCNC(=N)N)C(=O)N[C@@H](Cc1ccc(O)cc1)C(=O)N[C@@H](CN)C(=O)N[C@@H](CCC(C)C)C(N)=O`, the inhibition was 60%.

With `CCC[C@H](NC(=O)[C@H](CCCNC(=N)N)NC(=O)[C@H]1CCCN1C(=O)[C@@H](N)CCCNC(=N)N)C(=O)N[C@@H](Cc1ccc(O)cc1)C(=O)N[C@@H](CN)C(=O)N[C@@H](CCC(C)C)C(N)=O`, the inhibition entry was “inactive”.

For the compound `CCC[C@H](NC(=O)[C@H](CCCNC(=N)N)NC(=O)[C@H](CC1CCCCC1)NC(=O)[C@@H](N)CCCNC(=N)N)C(=O)N[C@@H](Cc1ccc(O)cc1)C(=O)N[C@@H](CN)C(=O)N[C@@H](CCC(C)C)C(N)=O` (H-R[Cha]R[Nva]Y[Dap][hLeu]-NH2), the inhibition stood at 85%.

Regarding `CCC[C@@H]1NC(=O)[C@H](CCCNC(=N)N)NC(=O)CN(C(=O)[C@@H](N)CCCNC(=N)N)CCNC(=O)NCCN(CC(N)=O)C(=O)[C@H](CCC(C)C)NC(=O)[C@H](CN)NC(=O)[C@H](Cc2ccc(O)cc2)NC1=O` (H-R[N(2-Aminoethyl)Gly]R[Nva]Y[Dap][hLeu][N(2-Aminoethyl)Gly]-NH2; linker 2-8 via CO), the inhibition came to 30%.

Take `CCC[C@@H]1NC(=O)[C@H](CCCNC(=N)N)NC(=O)CN(C(=O)[C@@H](N)CCCNC(=N)N)CCNC(=O)NCCCCN(CC(N)=O)C(=O)[C@H](CCC(C)C)NC(=O)[C@H](CN)NC(=O)[C@H](Cc2ccc(O)cc2)NC1=O` (H-R[N(2-Aminoethyl)Gly]R[Nva]Y[Dap][hLeu][Nlys]-NH2; linker 2-8 via CO): the inhibition worked out at 98%.

As for `CCC[C@@H]1NC(=O)[C@H](CCCNC(=N)N)NC(=O)CN(C(=O)[C@@H](N)CCCNC(=N)N)CCCCCCNC(=O)NCCN(CC(N)=O)C(=O)[C@H](CCC(C)C)NC(=O)[C@H](CN)NC(=O)[C@H](Cc2ccc(O)cc2)NC1=O` (H-R[N(6-aminohexyl)Gly]R[Nva]Y[Dap][hLeu][N(2-Aminoethyl)Gly]-NH2; linker 2-8 via CO), the inhibition turned out to be 68%.

`CCC[C@@H]1NC(=O)[C@H](CCCNC(=N)N)NC(=O)CN(C(=O)[C@@H](N)CCCNC(=N)N)CCCCCCNC(=O)NCCCCCCN(CC(N)=O)C(=O)[C@H](CCC(C)C)NC(=O)[C@H](CN)NC(=O)[C@H](Cc2ccc(O)cc2)NC1=O` (H-R[N(6-aminohexyl)Gly]R[Nva]Y[Dap][hLeu][N(6-aminohexyl)Gly]-NH2; linker 2-8 via CO): the inhibition came out at 39%.

As for `CCC[C@@H]1NC(=O)[C@H](CCCNC(=N)N)NC(=O)CN(C(=O)[C@@H](N)CCCNC(=N)N)CCCCCCNC(=O)NCCCCN(CC(N)=O)C(=O)[C@H](CCC(C)C)NC(=O)[C@H](CN)NC(=O)[C@H](Cc2ccc(O)cc2)NC1=O` (H-R[N(6-aminohexyl)Gly]R[Nva]Y[Dap][hLeu][Nlys]-NH2; linker 2-8 via CO), the inhibition is 100%.

Turning to `CCC[C@@H]1NC(=O)[C@H](CCCNC(=N)N)NC(=O)CN(C(=O)[C@@H](N)CCCNC(=N)N)CCCNC(=O)NCCN(CC(N)=O)C(=O)[C@H](CCC(C)C)NC(=O)[C@H](CN)NC(=O)[C@H](Cc2ccc(O)cc2)NC1=O` (H-R[NGly(3-aminopropyl)]R[Nva]Y[Dap][hLeu][N(2-Aminoethyl)Gly]-NH2; linker 2-8 via CO), the inhibition was 54%.

In the case of `CCC[C@@H]1NC(=O)[C@H](CCCNC(=N)N)NC(=O)CN(C(=O)[C@@H](N)CCCNC(=N)N)CCCNC(=O)NCCCN(CC(N)=O)C(=O)[C@H](CCC(C)C)NC(=O)[C@H](CN)NC(=O)[C@H](Cc2ccc(O)cc2)NC1=O` (H-R[NGly(3-aminopropyl)]R[Nva]Y[Dap][hLeu][NGly(3-aminopropyl)]-NH2; linker 2-8 via CO), the inhibition turned out to be 98%.

Regarding `CCC[C@@H]1NC(=O)[C@H](CCCNC(=N)N)NC(=O)CN(C(=O)[C@@H](N)CCCNC(=N)N)CCCNC(=O)NCCCCN(CC(N)=O)C(=O)[C@H](CCC(C)C)NC(=O)[C@H](CN)NC(=O)[C@H](Cc2ccc(O)cc2)NC1=O` (H-R[NGly(3-aminopropyl)]R[Nva]Y[Dap][hLeu][Nlys]-NH2; linker 2-8 via CO), the inhibition worked out at 92%.

`CCCC[C@H](NC(=O)[C@@H](N)CCCNC(=N)N)C(=O)N[C@@H](CCCNC(=N)N)C(=O)N[C@@H](CCC)C(=O)N[C@@H](Cc1ccc(O)cc1)C(=O)N[C@@H](CN)C(=O)N[C@@H](CCC(C)C)C(N)=O` (H-R[Nle]R[Nva]Y[Dap][hLeu]-NH2): the inhibition stood at 82%.

As for `CCC[C@@H]1NC(=O)[C@H](CCCNC(=N)N)NC(=O)CN(C(=O)[C@@H](N)CCCNC(=N)N)CCCCNC(=O)NCCN(CC(N)=O)C(=O)[C@H](CCC(C)C)NC(=O)[C@H](CN)NC(=O)[C@H](Cc2ccc(O)cc2)NC1=O` (H-R[Nlys]R[Nva]Y[Dap][hLeu][N(2-Aminoethyl)Gly]-NH2; linker 2-8 via CO), the inhibition was 84%.

On to `CCC[C@@H]1NC(=O)[C@H](CCCNC(=N)N)NC(=O)CN(C(=O)[C@@H](N)CCCNC(=N)N)CCCCNC(=O)NCCCCCCN(CC(N)=O)C(=O)[C@H](CCC(C)C)NC(=O)[C@H](CN)NC(=O)[C@H](Cc2ccc(O)cc2)NC1=O` (H-R[Nlys]R[Nva]Y[Dap][hLeu][N(6-aminohexyl)Gly]-NH2; linker 2-8 via CO), for which the inhibition came to 94%.

As to `CCC[C@@H]1NC(=O)[C@H](CCCNC(=N)N)NC(=O)CN(C(=O)[C@@H](N)CCCNC(=N)N)CCCCNC(=O)NCCCN(CC(N)=O)C(=O)[C@H](CCC(C)C)NC(=O)[C@H](CN)NC(=O)[C@H](Cc2ccc(O)cc2)NC1=O` (H-R[Nlys]R[Nva]Y[Dap][hLeu][NGly(3-aminopropyl)]-NH2; linker 2-8 via CO), the inhibition came out at 54%.

On to `CCC[C@H](NC(=O)[C@H](CCCNC(=N)N)NC(=O)[C@H](CCC)NC(=O)[C@@H](N)CCCNC(=N)N)C(=O)N[C@@H](Cc1ccc(O)cc1)C(=O)N[C@@H](CN)C(=O)N[C@@H](CCC(C)C)C(N)=O` (H-R[Nva]R[Nva]Y[Dap][hLeu]-NH2), for which the inhibition was 80%.

Regarding `CCC[C@H](NC(=O)[C@H](CCCNC(=N)N)NC(=O)CNCCCN)C(=O)N[C@@H](Cc1ccc(O)cc1)C(=O)N[C@@H](CN)C(=O)N[C@@H](CCC(C)C)C(=O)N(CCN)CC(N)=O` (H-[Gly(N(CH2)3NH2)]R[Nva]Y[Dap][hLeu][Gly(N-2-aminoethyl)]-NH2), the inhibition turned out to be 63%.

With `CCC[C@H](NC(=O)[C@H](CCCNC(=N)N)NC(=O)CNCCN)C(=O)N[C@@H](Cc1ccc(O)cc1)C(=O)N[C@@H](CN)C(=O)N[C@@H](CCC(C)C)C(=O)N(CCN)CC(N)=O` (H-[Gly(N-2-aminoethyl)]R[Nva]Y[Dap][hLeu][Gly(N-2-aminoethyl)]-NH2), the inhibition was 67%.

For the compound `CCC[C@H](NC(=O)[C@H](CCCNC(=N)N)NC(=O)CNCCCCCCN)C(=O)N[C@@H](Cc1ccc(O)cc1)C(=O)N[C@@H](CN)C(=O)N[C@@H](CCC(C)C)C(=O)N(CCN)CC(N)=O` (H-[Gly(N-(CH2)6NH2)]R[Nva]Y[Dap][hLeu][Gly(N-2-aminoethyl)]-NH2), the inhibition stood at 64%.

For `CCC[C@H](NC(=O)[C@H](CCCNC(=N)N)NC(=O)CNCCCCN)C(=O)N[C@@H](Cc1ccc(O)cc1)C(=O)N[C@@H](CN)C(=O)N[C@@H](CCC(C)C)C(=O)N(CCN)CC(N)=O` (H-[Nlys]R[Nva]Y[Dap][hLeu][Gly(N-2-aminoethyl)]-NH2), the inhibition amounted to 66%.
